Laboratory results from the M2OR odorant receptor database.

What follows are compounds tested against T1, OR2C1 (Homo sapiens) (UniProt O95371). Settings: stereoisomer not certain.
T1 sequence (whole entry): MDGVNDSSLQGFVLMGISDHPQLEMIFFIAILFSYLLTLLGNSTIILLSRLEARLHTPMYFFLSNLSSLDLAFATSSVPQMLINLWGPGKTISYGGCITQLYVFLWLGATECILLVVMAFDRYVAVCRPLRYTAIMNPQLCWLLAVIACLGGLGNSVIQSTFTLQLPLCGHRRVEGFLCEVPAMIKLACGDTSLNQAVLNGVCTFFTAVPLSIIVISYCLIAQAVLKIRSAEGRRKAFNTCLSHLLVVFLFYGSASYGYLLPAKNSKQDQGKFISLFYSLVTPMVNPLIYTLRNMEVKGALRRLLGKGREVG
Method in brief: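 Assay methods differ from source to source, frequently being transient luciferase assays in mammalian cell lines. For each receptor–molecule pair, the label responsive (active) applies when the original authors judged the measured signal statistically different from baseline, and non-responsive (inactive) applies otherwise.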

SMILES | odorant receptor agonist call
O=C(c1ccccc1)c1ccccc1 | inactive
COc1cc(C(=O)O)ccc1O | inactive
CCCCC(=O)O | inactive
CCCCCCCCC(=O)O | inactive
C=C(C)C1CCC(C)C(=O)C1 (stereo not drawn) | inactive
CC(=O)Oc1ccccc1 | inactive
CC12CCC(CC1=O)C2(C)C (stereo not drawn) | inactive
CCCCCCCCCS | active
CCCCCCCCS | active
CCCC(=O)C(C)=O | inactive
CCCCCCCC(C)=O | inactive
CCCCCC=O | inactive
CCCCCCCCO | inactive
O=C1Cc2ccccc2O1 | inactive
CCCC(C)=O | inactive
CC(C)=CCCC(C)CCO (stereo not drawn) | inactive
CCCCOC(=O)C(C)OC(=O)CCC (stereo not drawn) | inactive
CCCCCCCO | inactive
CCCCCC(=O)CC | inactive
CCC(C(=O)O)c1ccccc1 (stereo not drawn) | inactive
CCCCCCCCCCO | inactive
CCCCCCO | inactive
CCCCCCCC(=O)[O-].[H+] | inactive
CCOC(=O)C(C)C | inactive
C=CCOC(=O)CCCCCC | inactive
CCCCC(C)=O | inactive
CCCCCCCCCO | inactive
CCCCCCC(C)=O | inactive
